# The source made the active and inactive calls. The calls are words filed in the database; no cut-off is given here.
# Columns and labels:
# Aspergillus flavus = assay: Antimicrobial activity against Aspergillus flavus NRRL 6541 at 250 ug/disk by standard agar diffusion assay; format: functional, organism-based
# Bacillus subtilis = assay: Antimicrobial activity against Bacillus subtilis ATCC 6051 at 200 ug/disk by standard agar diffusion assay; format: functional; conditions: read-out: IZ
# Outline: (§1)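 Agar diffusion (disk) assay with 200 µg of compound applied per disk against the bacterial strain. The same panel at this loading also included Candida albicans ATCC 90029. Read-out was the zone of growth inhibition, recorded in mm.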
# Fusarium verticillioides = assay: Antimicrobial activity against Fusarium verticillioides NRRL 25457 at 250 ug/disk by standard agar diffusion assay; format: functional, organism-based
# Staphylococcus aureus = assay: Antimicrobial activity against Staphylococcus aureus ATCC 29213 at 200 ug/disk by standard agar diffusion assay; format: functional; conditions: read-out: IZ; outline: as §1
SMILES,Activity (Aspergillus flavus),zone of inhibition at 200 µg/disc (Bacillus subtilis) [mm],Activity (Fusarium verticillioides),zone of inhibition at 200 µg/disc (Staphylococcus aureus) [mm]
O=Cc1c(O)cccc1CCC(=O)O,inactive,22,inactive,–
CC(O)C(O)CC1OC(=O)c2c(O)cccc21 (centres undefined),inactive,–,inactive,–
CC1(O)C(=O)C=Cc2c1ccc(O)c2CO (centres undefined),inactive,–,inactive,–
CC(O)C(O)CC1OCc2c(O)cccc21 (mixture of isomers; 7a),inactive,–,inactive,–
CC(O)C(O)CC1OCc2c(O)cccc21 (mixture of isomers; 7b),inactive,–,inactive,–
O=C(O)CC1OCc2c(O)cccc21 (racemic),inactive,8,inactive,–
O=C(O)CC1OC(=O)c2c(O)cccc21 (racemic),inactive,–,inactive,–
COc1cc(O)c2c(c1)C(=O)[C@H]1C[C@](C)(O)[C@H](O)C[C@@H]1[C@H]2O (relative stereo),inactive,–,inactive,–
COc1cc(O)c2c(c1)C(=O)C1=C(C2=O)[C@H](O)[C@@H](O)[C@@](C)(O)[C@@H]1O [ALTERSOLANOL A],inactive,33,inactive,31
C[C@H]1O[C@@H]2O[C@H]1C=Cc1cccc(O)c12 [CLADOACETAL A],inactive,–,inactive,13
COc1cc(O)c2c(c1)C(=O)c1cc(C)c(O)cc1C2=O [MACROSPORIN],inactive,23,inactive,20
